TRPC6 act: mouse TRPC6 channel activators, primary screen, cell-based, HEK293, membrane potential dye; HEK293-TRPC6 membrane potential dye fluorescence; hits give high values; 310,000 tested, 0.13% active; B-score at 10 µM; AID 2550, 2010; Short transient receptor potential channel 6 (Mus musculus), Q61143;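 active = B-score of the integrated fluorescence ratio above library mean plus 3 SD, and starting fluorescence ratio within library mean plus 5 SD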;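 note: higher score means more depolarization so channel activation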
TRPC4 act: activators of mouse TRPC4 channel, primary screen, Fluo4 calcium, HEK293 TRPC4beta/mu-opioid cells | Short transient receptor potential channel 4 (Mus musculus), Q9QUQ5 | Fluo4 calcium fluorescence; hits give high values | B-score at 10 µM | 310,000 tested, 0.49% active;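 active = B-score above 5 SD of library B-scores, and initial fluorescence ratio not above library mean plus 5 SD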;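 note: positive B-score marks a calcium rise read as TRPC4 activation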
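Assay system: HEK293 stable line with TRPC4beta plus mu-opioid receptor; schedule: 45 min room-temperature Fluo4 loading, 110 s read; technique: kinetic Fluo4 calcium fluorescence; evaluation: integrated baseline-normalised fluorescence ratio, converted to per-well B score; controls: buffer (low) and maximal DAMGO (high)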
TRPC6 inh: mouse TRPC6 channel inhibitors, primary screen, cell-based, HEK293, membrane potential dye; Short transient receptor potential channel 6 (Mus musculus), Q61143; ACh-evoked depolarization; hits give low values; B-score at 10 µM; 310,000 tested, 1.1% active;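 active = B-score under library mean minus 3 SD, initial fluorescence not abnormally high, positive integrated signal ratio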;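 note: B-score derived from integrated fluorescence ratio over the kinetic read; more negative B-score means stronger inhibition of depolarization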
TRPC4 PAM: positive allosteric modulators of TRPC4, primary screen, cell-based, mouse TRPC4beta, HEK293 mu-opioid, Fluo-4 calcium | 310,000 tested, 0.42% active | B-score at 10 µM | AID 2227, 2009 | Short transient receptor potential channel 4 (Mus musculus), Q9QUQ5 | DAMGO EC20, Fluo-4 Ca2+ flux; hits give high values;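 active = B-score of calcium response area above 5 SD of library B-scores, with initial fluorescence ratio within 5 SD of library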;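 note: B-score of integrated fluorescence ratio over time as area under calcium response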
TRPC4 block: inhibitors of mouse TRPC4 channel, primary screen, Fluo4 calcium, HEK293 TRPC4beta/mu-opioid cells; AID 2247, 2010; B-score at 10 µM; DAMGO-evoked Fluo4 calcium flux; hits give low values; 300,000 tested, 0.39% active; Short transient receptor potential channel 4 (Mus musculus), Q9QUQ5;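 active = B-score over 3 SD under the library average, no early fluorescence shift, positive overall ratio signal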
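Signal: kinetic Fluo4 fluorescence imaging of calcium influx. Material: stable TRPC4beta/mu-opioid receptor HEK293 cells. Probe or stimulus: DAMGO in two steps, submaximal then maximal.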
An asterisk follows results filed as active; i = inactive; . = no result given. Shown are actives, neighbours in structure and some others; about 2.3% of the full set was active somewhere.

SMILES	TRPC6 act	TRPC4 act	TRPC6 inh	TRPC4 PAM	TRPC4 block
CCOC(=O)c1c(NC(=O)CC)sc2c1CCN(Cc1ccccc1)C2	i	i	i	i	i
C=CCn1c(SCCN2CCOCC2)nc2c1c(=O)[nH]c(=O)n2C	i	i	i	23*	i
Nc1ncc2c(n1)-c1ccccc1CC2	i	i	i	i	i
CCCc1c(O)nc(SCCN(CC)CC)[nH]c1=O	i	112*	i	i	i
CCOc1ccc(CCNC(=O)c2ccc3c(=O)[nH]c4c(C(=O)NC(C)C)sc(=S)n4c3c2)cc1	i	i	i	18*	i
CN1CCCN(Cc2cccc3ccccc23)CC1	i	i	i	23*	i
O=Cc1coc2c(ccc3ccccc32)c1=O	i	i	i	i	-5*
Cc1ccc(C(=O)NNC(=S)NC(=O)c2ccc(Cl)cc2)cc1	i	222*	i	i	i
CC12CCC(c3c(C(=O)N4CCOCC4)nn(-c4ccccc4)c31)C2(C)C (stereo not given)	i	i	i	10*	i
Nc1ccc(Sc2ccc([N+](=O)[O-])cc2)cc1	i	i	i	i	-6*
Cc1ccc(N2C(=O)CC3(CC4C=CC3C4)C2=O)cc1 (stereo not given)	i	i	i	i	i
CCOC(=O)c1cc2c(=O)n3ccccc3nc2n(Cc2ccco2)c1=NC(=O)c1cccnc1	i	i	i	11*	i
COc1ccc(NC(=O)c2cccc(N3C(=O)C4CC=C(C)CC4C3=O)c2)c(OC)c1 (stereo not given)	i	i	i	i	-6*
CN(CC1CCCN(CCc2ccc(F)cc2)C1)C(=O)CCC(N)=O (stereo not given)	i	i	i	i	i
N=c1c(C(=O)NCc2ccco2)cc2c(=O)n3ccccc3nc2n1CC1CCCO1 (stereo not given)	i	i	i	i	i
CCCCn1c(N)c(N(CC(C)C)C(=O)CCCc2nc3ccccc3c(=O)[nH]2)c(=O)[nH]c1=O	i	i	i	i	i
CN(C)C(CNC(=O)CCOc1ccccc1)c1ccco1 (stereo not given)	i	i	i	i	.
Cc1c(N(C)S(=O)(=O)c2cccc(C(=O)NCC3CCCO3)c2)c(=O)n(-c2ccccc2)n1C (stereo not given)	i	i	i	i	i
O=C(c1ccc(C(F)(F)F)cc1)N1CCC(=O)N(C(COCc2ccccc2)Cc2ccccc2)CC1 (stereo not given)	i	i	i	i	i
CC(COc1ccccc1)N1CCC(CO)(CCc2ccccc2)CC1 (stereo not given)	i	51*	i	i	i
CCN(CC(=O)Nc1ccc(Cl)c(S(=O)(=O)N(C)C)c1)CC(=O)NC(C)C	i	i	i	i	i
CCN1C(=O)c2cccc3c(S(=O)(=O)Nc4ccccc4OC)ccc1c23	i	76*	i	i	i
CO/N=C/c1cccn1-c1nccc(N(C)C)c1C#N	i	i	i	i	i
O=[N+]([O-])c1ccccc1CN1CCN(Cc2c[nH]c3ccccc23)CC1	i	i	i	i	-7*
COc1ccc(S(=O)(=O)Nc2ccccc2C(N)=O)cc1OC	i	i	i	i	i
CCc1ccc(NC(=O)N(CCCN2CCOCC2)Cc2cccs2)cc1	i	51*	i	i	i
CN(C)c1ccc(C2SCCN2C(=O)c2ccc([N+](=O)[O-])cc2)cc1 (stereo not given)	i	i	i	i	i
CCOc1ccc(S(=O)(=O)N2CCOCC2)cc1NC(=O)CSCc1c(C)noc1C	i	i	i	10*	i
O=C(Cc1ccccc1)N/N=C/c1cc(Br)cc(Br)c1O	i	i	i	i	i

Assay outcomes (PubChem BioAssay)
